Data set [1] can be described thus: melting temperature; fluorescence melt of hairpins on a sequencing array, two-state fit, raised by 9.35 °C to match UV melts. The settings on record: sodium 0.088 M. Summed up:
(§1)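 On a sequenced MiSeq flow cell, library hairpins with annealed Cy3 and quencher oligos were imaged for Cy3 fluorescence in 2.5 °C steps up to 60 °C, in 50 mM Na-HEPES pH 8.0, 25 mM NaCl. Normalisation used pre-quench Cy3 and control constructs. Bootstrapped two-state fits gave melting temperature and folding enthalpy, combined by inverse variance across four replicates and with fitted temperatures raised by 9.35 °C to match UV melts.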

The nature of data set [2]: folding enthalpy; higher = less favourable; fluorescence melt of hairpins on a sequencing array, two-state fit. The settings on record: sodium 0.088 M. A digest of the protocol:
as §1

As to GACTATGGAAACATAGCC (.(((((....))))).), the Tm in data set [1] came to 35.7 °C. Besides, the folding enthalpy in data set [2] was -22.6 kcal/mol.
The corresponding values for GACTCACGAAAGTGGGTC (((.(((....))).))) are 57.6 °C and -41.1 kcal/mol.
The corresponding values for GACTCAGAAATGAGTC ((((((....)))))) are 54.5 °C and -35.9 kcal/mol.
GACTCAGGAAACTGAATC ((.((((....)))).)): in data set [1], the Tm came out at 27.7 °C. Moreover, the folding enthalpy in data set [2] was -16.3 kcal/mol.
The corresponding values for GACTCAGGAAACTGAGCC (.(((((....))))).) are 43.6 °C and -16.5 kcal/mol.
Consider GACTCCCGAAAGGGCGTC (((.(((....))).))), for which the Tm in data set [1] amounted to 53.5 °C. In data set [2], the folding enthalpy was -27.3 kcal/mol.
For the sequence GACTCCCGAAAGGGGTC (((.(((....)))))), the Tm in data set [1] is 50.8 °C. Also, the folding enthalpy in data set [2] is -24.9 kcal/mol.
As for GACTCCGAAAGGACAGTC ((((((....)))..))), the Tm in data set [1] turned out to be 37.9 °C. Besides, the folding enthalpy in data set [2] was -19.2 kcal/mol.
The corresponding values for GACTCCGAAAGGACGTC ((((((....))).))) are 49.9 °C and -30.8 kcal/mol.
The corresponding values for GACTCCGGAAACGGAACC (..((((....))))..) are 26.1 °C and -8.88 kcal/mol.
On to GACTCCGGAAACGGGGTC (((.(((....))).))), for which the Tm in data set [1] worked out at 57.2 °C. The folding enthalpy in data set [2] was -38 kcal/mol.
The corresponding values for GACTCGCGAAAGCGCGTC (((.(((....))).))) are 55.9 °C and -23.6 kcal/mol.
As for GACTCGGAAACGAGTC ((((((....)))))), the Tm in data set [1] was 66.4 °C. In addition, the folding enthalpy in data set [2] is -32.8 kcal/mol.
GACTCGGGAAACCGAGCC (.(((((....))))).): in data set [1], the Tm amounted to 47.8 °C. Further, in data set [2], the folding enthalpy was -17 kcal/mol.
On to GACTCTGGAAACAGAGCC (.(((((....))))).), for which, in data set [1], the Tm was 43 °C. In addition, the folding enthalpy in data set [2] is -18.3 kcal/mol.
For GACTCTGGAAACAGAGTC (((((((....))))))), the Tm in data set [1] was found to be 63.9 °C. Further, the folding enthalpy in data set [2] was -34.3 kcal/mol.
Consider GACTGAGGAAACTTAGTC ((((.((....)).)))), for which, in data set [1], the Tm was 39.4 °C. Further, the folding enthalpy in data set [2] is -26.3 kcal/mol.
The corresponding values for GACTGCGAAAGCAACGTC ((((((....)))..))) are 38.8 °C and -15.2 kcal/mol.
As for GACTGCGAAAGCACTGTC ((((((....)))..))), the Tm in data set [1] came out at 39.9 °C. In data set [2], the folding enthalpy was -12.8 kcal/mol.
The corresponding values for GACTGCGAAAGCATTGTC ((((((....)))..))) are 42 °C and -10.4 kcal/mol.
On to GACTGGACGAAAGTCGTC (((..(((....)))))), for which the Tm in data set [1] turned out to be 46.8 °C. Moreover, in data set [2], the folding enthalpy is -12.4 kcal/mol.
Take GACTGGGAAACCAGTC ((((((....)))))): in data set [1], the Tm is 60.1 °C. Also, the folding enthalpy in data set [2] was -35.1 kcal/mol.
The corresponding values for GACTGGGGAAACCCAGCC (.(((((....))))).) are 44.7 °C and -15.4 kcal/mol.
The corresponding values for GACTGGGGAAACCTAGTC ((((.((....)).)))) are 47.8 °C and -32.8 kcal/mol.
The corresponding values for GACTGTACGAAAGTAGTC (((..(((....)))))) are 36.9 °C and -28.8 kcal/mol.
For the sequence GACTGTCCGAAAGGAGTC (((..(((....)))))), the Tm in data set [1] came to 36.1 °C. In addition, the folding enthalpy in data set [2] was -14.6 kcal/mol.
The corresponding values for GACTGTGGAAACACAGTC (((((((....))))))) are 66.5 °C and -37.5 kcal/mol.
On to GACTGTGGAAACATAGTC ((((.((....)).)))), for which, in data set [1], the Tm was 45.2 °C. Also, in data set [2], the folding enthalpy was -28.5 kcal/mol.
The corresponding values for GACTTAACGAAAGTTGTC (((..(((....)))))) are 32.2 °C and -16.8 kcal/mol.
The corresponding values for GACTTACCGAAAGGTGTC (((..(((....)))))) are 36.3 °C and -16.4 kcal/mol.
As to GACTTACGAAAGTACGTC (((.(((....))).))), the Tm in data set [1] was found to be 44.3 °C. For the same sequence, the folding enthalpy in data set [2] was -33.2 kcal/mol.
The corresponding values for GACTTAGAAATAAGTC ((((((....)))))) are 43.8 °C and -30 kcal/mol.
For GACTTAGGAAACTAAGTC (((((((....))))))), in data set [1], the Tm was found to be 53.8 °C. Also, in data set [2], the folding enthalpy is -37.3 kcal/mol.
The corresponding values for GACTTAGGAAACTAGGTC (((.(((....))).))) are 36.8 °C and -32.1 kcal/mol.
Turning to GACTTAGGAAACTGAGTC ((((.((....)).)))), the Tm in data set [1] was 41.2 °C. The folding enthalpy in data set [2] is -36.1 kcal/mol.
The corresponding values for GACTTCCCGAAAGGGGTC (((..(((....)))))) are 34 °C and -10.5 kcal/mol.
The corresponding values for GACTTCGGAAACGAGGTC (((.(((....))).))) are 49.9 °C and -35.9 kcal/mol.

The record behind these values is the array DNA melting data of Ke et al. (doi:10.1101/2024.01.08.574731).
